{"data": "Assay results gathered from unrelated publications", "ALK C1156Y": "ALK tyrosine kinase receptor (ALK, Homo sapiens, UniProt Q9UM73, C1156Y)", "ALK": "ALK tyrosine kinase receptor (ALK, Homo sapiens, UniProt Q9UM73)", "ALK L1196M": "ALK tyrosine kinase receptor (ALK, Homo sapiens, UniProt Q9UM73, L1196M)", "note": "Compare with care: the assays were run in different laboratories."}
{"Compound": "CNC(=O)[C@@H]1CC[C@@H](n2c(-c3ccc4cnccc4c3)nc3ccc(C(=O)NCc4cccc(C(N)=O)c4)cc32)C1", "target": "ALK C1156Y", "test": "binding, competition with immobilised ligand", "setting": "1 µM", "remaining binding [%]": 100}
{"Compound": "COc1ncc2cc3ccccc3nc2c1C#N", "target": "ALK", "test": "cell-free assay, competition with immobilised ligand", "setting": "5 µM", "remaining binding [%]": 81}
{"Compound": "C[C@@H]1CCN(c2nccc(-c3cnn4ncccc34)n2)C1", "target": "ALK C1156Y", "test": "binding", "setting": "1 µM", "remaining binding [%]": 91}
{"Compound": "C[C@@H]1CN(c2cc(-c3nn(C)c4ccc(OC5(C)CC5)cc34)ncn2)C[C@H](C)O1", "target": "ALK L1196M", "test": "cell-free assay, competition with immobilised ligand", "setting": "1 µM", "remaining binding [%]": 98}
{"Compound": "CC1CCCN1c1nccc(-c2cnn3ncccc23)n1 (stereo not drawn)", "target": "ALK", "test": "binding", "setting": "1 µM", "remaining binding [%]": 69}
{"Compound": "CN1CCN(c2ccc(Nc3nccc(-c4cccc([N+](=O)[O-])c4)n3)cc2C(F)(F)F)CC1", "target": "ALK C1156Y", "test": "binding", "setting": "10 µM", "remaining binding [%]": 42}
{"Compound": "Nc1ncc2c(n1)-c1c([nH]c3ccc(C#CC4CC4)cc13)CCCC2", "target": "ALK", "test": "binding, competition with immobilised ligand", "setting": "1 µM", "remaining binding [%]": 95}
{"Compound": "O=C(NCCCN1CCOCC1)c1ccc(Nc2ncc(Cl)c(-c3ccc(Cl)s3)n2)cc1", "target": "ALK", "test": "binding, competition with immobilised ligand", "setting": "1 µM", "remaining binding [%]": 67}
{"Compound": "Cc1cnn2ncc(-c3ccnc(N(C)C)n3)c2c1", "target": "ALK L1196M", "test": "binding", "setting": "1 µM", "remaining binding [%]": 71}
{"Compound": "COc1cnc(Nc2cccc(S(N)(=O)=O)c2)nc1N1CCN(c2ccccc2)C(=O)C1", "target": "ALK C1156Y", "test": "binding, competition with immobilised ligand", "setting": "1 µM", "remaining binding [%]": 96}
{"Compound": "CCN1CCN(Cc2ccc(C(=O)Nc3ccc(C)c(Oc4ccc5c(c4)CC(=O)N5)c3)cc2C(F)(F)F)CC1", "target": "ALK", "test": "binding, competition with immobilised ligand", "setting": "1 µM", "remaining binding [%]": 100}
{"Compound": "C[C@@H](c1ccc(-n2cnc3c(N)ncnc32)cc1)N1CCc2nn(C)c(Cc3ccccc3)c2C1=O", "target": "ALK L1196M", "test": "binding, competition with immobilised ligand", "setting": "0.1 µM", "remaining binding [%]": 60}
{"Compound": "O=C(NC[C@@H]1[C@H]2CN(C(=O)OCc3cc(C(F)(F)F)cc(C(F)(F)F)c3)C[C@@H]12)c1ccc2[nH]nnc2c1", "target": "ALK", "test": "cell-free assay, competition with immobilised ligand", "setting": "1 µM", "remaining binding [%]": 79}
{"Compound": "CN(C)c1nccc(-c2cnc3ncccn23)n1", "target": "ALK C1156Y", "test": "binding", "setting": "1 µM", "remaining binding [%]": 82}
{"Compound": "O=C(Nc1c[nH]nc1C(=O)NC1CCNCC1)c1cc(F)cc(F)c1", "target": "ALK C1156Y", "test": "binding, competition with immobilised ligand", "setting": "1 µM", "remaining binding [%]": 100}
{"Compound": "Cc1cnc(Nc2ccc(C(=O)N3CCC(N4CCCC4)CC3)cc2)nc1-c1cc2ccccc2s1", "target": "ALK L1196M", "test": "binding, competition with immobilised ligand", "setting": "1 µM", "remaining binding [%]": 82}
{"Compound": "C[C@@H]1CN(c2ccc3ncc(-c4ccc5[nH]nc(C6CC6)c5c4)n3n2)C[C@H](C)O1", "target": "ALK", "test": "binding, competition with immobilised ligand", "setting": "0.5 µM", "remaining binding [%]": 80}
{"Compound": "O=C(NCC1CCOCC1)c1n[nH]cc1NC(=O)c1c(F)cccc1F", "target": "ALK L1196M", "test": "binding, competition with immobilised ligand", "setting": "1 µM", "remaining binding [%]": 100}
{"Compound": "O=S(=O)(NC1CCC(c2cc(F)ccc2F)(S(=O)(=O)c2ccc(Cl)cc2)CC1)C(F)(F)F (stereo not drawn)", "target": "ALK L1196M", "test": "cell-free assay, competition with immobilised ligand", "setting": "1 µM", "remaining binding [%]": 94}
{"Compound": "COc1cnc(Nc2cccc(S(N)(=O)=O)c2)nc1N1CCN(c2ccccc2)CC1", "target": "ALK", "test": "binding, competition with immobilised ligand", "setting": "1 µM", "remaining binding [%]": 78}
{"Compound": "CO[C@@H](C)c1c(Nc2ccc([C@H](N(C)C(=O)C3CCS(=O)(=O)CC3)C(F)(F)F)cc2)cnc2cc(Cl)nn12", "target": "ALK C1156Y", "test": "cell-free assay, competition with immobilised ligand", "setting": "1 µM", "remaining binding [%]": 89}
{"Compound": "O=C(c1ccc(Nc2nccc(-c3cc4ccccc4s3)n2)cc1)N1CCC(N2CCCC2)CC1", "target": "ALK", "test": "binding, competition with immobilised ligand", "setting": "1 µM", "remaining binding [%]": 84}
{"Compound": "C=CC(=O)N1CCC(C(=O)NCC(=O)N2CCN(c3nc(-c4cnc(N)nc4C(F)F)nc(N4CCOCC4)n3)CC2)CC1", "target": "ALK C1156Y", "test": "binding, competition with immobilised ligand", "setting": "1 µM", "remaining binding [%]": 91}
{"Compound": "O=C(c1ccc(Nc2ncc(Cl)c(-c3ccc(Cl)s3)n2)cc1)N1CCC(N2CCCC2)CC1", "target": "ALK L1196M", "test": "binding, competition with immobilised ligand", "setting": "1 µM", "remaining binding [%]": 67}
{"Compound": "CN(C)c1ncc(F)c(-c2cnn3ncccc23)n1", "target": "ALK C1156Y", "test": "binding", "setting": "1 µM", "remaining binding [%]": 80}
{"Compound": "c1cncc(-c2cccc(Nc3nccc(NC4CCCCC4)n3)c2)c1", "target": "ALK", "test": "binding, competition with immobilised ligand", "setting": "10 µM", "remaining binding [%]": 62}
{"Compound": "O=C(NCCCN1CCOCC1)c1ccc(Nc2nccc(-c3cc4ccccc4s3)n2)cc1", "target": "ALK", "test": "binding, competition with immobilised ligand", "setting": "1 µM", "remaining binding [%]": 100}
{"Compound": "CCOC(=O)c1cc2cc(-c3cc(C(=O)NCc4ccc(C(=O)O)cc4)nn3C)ccc2[nH]1", "target": "ALK L1196M", "test": "cell-free assay, competition with immobilised ligand", "setting": "0.1 µM", "remaining binding [%]": 98}
{"Compound": "CN(C)c1nccc(-c2cnn3ncccc23)n1", "target": "ALK C1156Y", "test": "binding", "setting": "1 µM", "remaining binding [%]": 71}
{"Compound": "CO[C@H]1CC[C@H](CNc2ccc(S(=O)(=O)NC(=O)c3ccc(N4CCN(CC5=C(c6ccc(Cl)cc6)CC(C)(C)CC5)CC4)cc3Oc3cnc4[nH]ccc4c3)cc2[N+](=O)[O-])CC1", "target": "ALK C1156Y", "test": "cell-free assay, competition with immobilised ligand", "setting": "1 µM", "remaining binding [%]": 100}
{"Compound": "N[C@@H]1CCN(c2nccc(-c3cnn4ncccc34)n2)C1", "target": "ALK L1196M", "test": "binding", "setting": "1 µM", "remaining binding [%]": 100}
{"Compound": "C[C@@H]1CN(c2cc(-c3n[nH]c4ccc(OC5(C)CC5)cc34)ncn2)C[C@H](C)O1", "target": "ALK", "test": "cell-free assay, competition with immobilised ligand", "setting": "0.1 µM", "remaining binding [%]": 65}
{"Compound": "O=C(c1ccc(Nc2ncc(Cl)c(-c3cc4ccccc4s3)n2)cc1)N1CCC(N2CCCC2)CC1", "target": "ALK C1156Y", "test": "binding, competition with immobilised ligand", "setting": "1 µM", "remaining binding [%]": 59}
{"Compound": "CN1CCN(c2ccc(Nc3nccc(-c4ccccc4)n3)cc2C(F)(F)F)CC1", "target": "ALK L1196M", "test": "binding", "setting": "10 µM", "remaining binding [%]": 100}
{"Compound": "C[C@H](c1ccc(F)cc1)N(Cc1cccc(C(=O)O)c1)C(=O)c1cnc2ccccc2c1", "target": "ALK", "test": "cell-free assay, competition with immobilised ligand", "setting": "1 µM", "remaining binding [%]": 94}
{"Compound": "COc1ccnn2ncc(-c3ccnc(N(C)C)n3)c12", "target": "ALK", "test": "binding", "setting": "1 µM", "remaining binding [%]": 96}
